Experimental data from ChEMBL document CHEMBL2331221, “Potent elastase inhibitors from cyanobacteria: structural basis and mechanisms mediating cytoprotective and anti-inflammatory effects in bronchial epithelial cells” (J Med Chem, 2013).
The source made the active and inactive calls.

Legend:
[1] = target: Tissue-type plasminogen activator (Homo sapiens) (UniProt P00750); test: Inhibition of tPA (unknown origin) using Z-GPR-AMC substrate assessed as residual activity at 10 uM incubated for 15 mins prior to substrate addition measured for 2 hrs
Tissue-type plasminogen activator (Homo sapiens), sequence (P00750 36-562 limits assumed): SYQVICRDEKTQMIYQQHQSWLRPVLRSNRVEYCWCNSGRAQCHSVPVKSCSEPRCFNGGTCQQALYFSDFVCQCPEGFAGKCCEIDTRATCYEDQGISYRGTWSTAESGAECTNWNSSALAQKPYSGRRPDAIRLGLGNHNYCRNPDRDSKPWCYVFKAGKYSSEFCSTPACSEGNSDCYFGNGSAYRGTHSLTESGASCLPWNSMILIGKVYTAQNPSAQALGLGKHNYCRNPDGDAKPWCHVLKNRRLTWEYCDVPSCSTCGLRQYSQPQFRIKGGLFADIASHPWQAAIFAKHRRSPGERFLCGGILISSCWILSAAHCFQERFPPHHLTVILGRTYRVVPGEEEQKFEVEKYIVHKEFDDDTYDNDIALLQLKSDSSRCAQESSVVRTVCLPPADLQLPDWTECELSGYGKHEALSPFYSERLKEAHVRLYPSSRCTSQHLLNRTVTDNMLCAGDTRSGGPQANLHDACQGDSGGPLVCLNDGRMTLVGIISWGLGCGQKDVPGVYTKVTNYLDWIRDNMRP
Outline: (§1)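 Protease panel screen: enzyme and inhibitor preincubated 15 min in reaction buffer, then substrate added; reaction followed for 2 h and the initial linear part of the progress curve used for activity. Enzyme, substrate, buffer and detection details are given only in a supporting table.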

[2] = target: Kallikrein-8 (Homo sapiens) (UniProt O60259); test: Inhibition of Kallikrein-8 (unknown origin) using VPR-AMC substrate assessed as residual activity at 10 uM incubated for 15 mins prior to substrate addition measured for 2 hrs
Outline: (§2)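 Protease panel screen: enzyme and test inhibitor preincubated 15 min in the enzyme's reaction buffer, then substrate added. Reaction followed for 2 h, and activity was taken from the initial linear portion of the progress-curve slope. Enzyme, substrate, buffer and detection conditions for each target are given only in the paper's supporting table.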

[3] = system: Hepacivirus hominis; test: Inhibition of Hepatitis C virus NS3/4A protease using Anaspec EnzoLyte substrate assessed as residual activity at 10 uM incubated for 15 mins prior to substrate addition measured for 2 hrs; outline: as §2
[4] = target: Granzyme B (Homo sapiens) (UniProt P10144); test: Inhibition of Granzyme B (unknown origin) using Ac-IEPD-AMC substrate assessed as residual activity at 10 uM incubated for 15 mins prior to substrate addition measured for 2 hrs; outline: as §2
Granzyme B (Homo sapiens), sequence (P10144 whole entry): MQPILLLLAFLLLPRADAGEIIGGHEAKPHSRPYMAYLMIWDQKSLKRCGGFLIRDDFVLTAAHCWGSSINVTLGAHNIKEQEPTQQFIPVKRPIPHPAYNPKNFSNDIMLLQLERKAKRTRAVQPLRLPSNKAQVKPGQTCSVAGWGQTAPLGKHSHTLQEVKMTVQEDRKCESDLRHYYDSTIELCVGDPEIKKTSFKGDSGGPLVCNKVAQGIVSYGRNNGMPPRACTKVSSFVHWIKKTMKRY

[5] = target: Coagulation factor X (Homo sapiens) (UniProt P00742); test: Inhibition of Factor-10a (unknown origin) using CH3SO2-D-CHA-Gly-Arg-AMC-AcOH substrate assessed as residual activity at 10 uM incubated for 15 mins prior to substrate addition measured for 2 hrs; outline: as §2
Coagulation factor X (Homo sapiens), sequence (P00742 41-179 limits assumed): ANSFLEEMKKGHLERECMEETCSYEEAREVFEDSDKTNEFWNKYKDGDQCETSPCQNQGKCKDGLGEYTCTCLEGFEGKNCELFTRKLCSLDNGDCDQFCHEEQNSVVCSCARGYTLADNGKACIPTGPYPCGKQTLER
Coagulation factor X (Homo sapiens), sequence (P00742 235-488 limits assumed): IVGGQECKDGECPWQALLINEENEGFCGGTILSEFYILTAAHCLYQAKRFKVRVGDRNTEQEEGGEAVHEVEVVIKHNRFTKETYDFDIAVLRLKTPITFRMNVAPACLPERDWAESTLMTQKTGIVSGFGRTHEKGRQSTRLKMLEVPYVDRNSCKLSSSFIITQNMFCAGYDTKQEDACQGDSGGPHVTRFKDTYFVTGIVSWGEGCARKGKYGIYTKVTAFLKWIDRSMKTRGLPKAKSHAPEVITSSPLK

[6] = target: Chymase (Homo sapiens) (UniProt P23946); test: Inhibition of Chymase (unknown origin) using Suc-AAPF-AMC substrate assessed as residual activity at 10 uM incubated for 15 mins prior to substrate addition measured for 2 hrs; outline: as §2
Chymase (Homo sapiens), sequence (P23946 whole entry): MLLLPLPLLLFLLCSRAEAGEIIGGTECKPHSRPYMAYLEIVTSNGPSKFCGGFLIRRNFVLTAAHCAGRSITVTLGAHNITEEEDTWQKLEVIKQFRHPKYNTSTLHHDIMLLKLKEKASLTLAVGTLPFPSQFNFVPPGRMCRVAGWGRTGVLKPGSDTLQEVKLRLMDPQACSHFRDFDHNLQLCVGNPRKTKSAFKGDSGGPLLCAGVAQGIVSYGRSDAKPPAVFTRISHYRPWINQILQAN

[7] = target: Dipeptidyl peptidase 1 (Homo sapiens) (UniProt P53634); test: Inhibition of Cathepsin C (unknown origin) using Z-FR-AMC substrate assessed as residual activity at 10 uM incubated for 15 mins prior to substrate addition measured for 2 hrs; outline: as §2
Dipeptidyl peptidase 1 (Homo sapiens), sequence (P53634 25-134 limits assumed): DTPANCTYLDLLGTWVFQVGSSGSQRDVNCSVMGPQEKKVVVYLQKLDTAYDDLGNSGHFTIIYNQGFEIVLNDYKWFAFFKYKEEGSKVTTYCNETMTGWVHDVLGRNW
Dipeptidyl peptidase 1 (Homo sapiens), sequence (P53634 231-394 limits assumed): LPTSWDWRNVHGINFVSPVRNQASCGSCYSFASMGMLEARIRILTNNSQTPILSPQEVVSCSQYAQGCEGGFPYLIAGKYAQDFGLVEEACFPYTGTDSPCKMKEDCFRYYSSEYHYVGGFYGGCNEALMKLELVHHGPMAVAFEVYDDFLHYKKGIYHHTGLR
Dipeptidyl peptidase 1 (Homo sapiens), sequence (P53634 395-463 limits assumed): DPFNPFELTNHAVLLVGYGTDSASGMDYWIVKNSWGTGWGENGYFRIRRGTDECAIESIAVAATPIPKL

[8] = Inhibition of Hepatitis C virus NS3/4A protease using Anaspec EnzoLyte substrate incubated for 15 mins prior to substrate addition measured for 2 hrs; parameters: species or system Hepacivirus hominis; outline: as §2
[9] = target: Coagulation factor XI (Homo sapiens, UniProt P03951); test: Inhibition of Factor-11a (unknown origin) using (Boc-Glu(OBzl)-Ala-Arg)-MCA substrate incubated for 15 mins prior to substrate addition measured for 2 hrs; outline: as §2
Coagulation factor XI, sequence (P03951 19-387 limits assumed): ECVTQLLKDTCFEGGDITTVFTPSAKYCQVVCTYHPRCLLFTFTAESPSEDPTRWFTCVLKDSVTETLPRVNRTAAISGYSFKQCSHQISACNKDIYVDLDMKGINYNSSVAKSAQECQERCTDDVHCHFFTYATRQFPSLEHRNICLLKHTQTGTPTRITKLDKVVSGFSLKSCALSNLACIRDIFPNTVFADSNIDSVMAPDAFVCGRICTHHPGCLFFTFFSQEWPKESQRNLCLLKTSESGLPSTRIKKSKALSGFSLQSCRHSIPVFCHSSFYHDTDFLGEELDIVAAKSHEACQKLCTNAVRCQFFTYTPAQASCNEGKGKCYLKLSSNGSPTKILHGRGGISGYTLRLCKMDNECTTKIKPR
Coagulation factor XI, sequence (P03951 388-625 limits assumed): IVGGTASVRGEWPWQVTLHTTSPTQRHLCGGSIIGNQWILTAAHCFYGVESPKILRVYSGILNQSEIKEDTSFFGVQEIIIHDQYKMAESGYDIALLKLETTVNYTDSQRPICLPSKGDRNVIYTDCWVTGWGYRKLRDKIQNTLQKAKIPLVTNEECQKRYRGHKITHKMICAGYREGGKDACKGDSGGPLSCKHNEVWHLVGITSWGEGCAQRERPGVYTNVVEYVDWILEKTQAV

[10] = Inhibition of human pancreatic Chymotrypsin using Suc-AAPF-pNa substrate incubated for 15 mins prior to substrate addition measured for 2 hrs; outline: as §1
[11] = target: Cathepsin D (Homo sapiens) (UniProt P07339); test: Inhibition of Cathepsin D (unknown origin) using MCA-KPILFFRLK(Dnp)-D-R-NH2 substrate assessed as residual activity at 10 uM incubated for 15 mins prior to substrate addition measured for 2 hrs; outline: as §2
[12] = target: Disintegrin and metalloproteinase domain-containing protein 9 (Homo sapiens) (UniProt Q13443); test: Inhibition of ADAM9 (unknown origin) using MCA-PLAQAV-Dpa-RSSSR-[…] substrate assessed as residual activity at 10 uM incubated for 15 mins prior to substrate addition measured for 2 hrs; outline: as §2
[13] = target: Matrix metalloproteinase-9 (Homo sapiens) (UniProt P14780); test: Inhibition of MMP9 (unknown origin) using (5-FAM/QXLTM) FRET peptide substrate assessed as residual activity at 10 uM incubated for 15 mins prior to substrate addition measured for 2 hrs; outline: as §1
Matrix metalloproteinase-9 (Homo sapiens), sequence (P14780 whole entry): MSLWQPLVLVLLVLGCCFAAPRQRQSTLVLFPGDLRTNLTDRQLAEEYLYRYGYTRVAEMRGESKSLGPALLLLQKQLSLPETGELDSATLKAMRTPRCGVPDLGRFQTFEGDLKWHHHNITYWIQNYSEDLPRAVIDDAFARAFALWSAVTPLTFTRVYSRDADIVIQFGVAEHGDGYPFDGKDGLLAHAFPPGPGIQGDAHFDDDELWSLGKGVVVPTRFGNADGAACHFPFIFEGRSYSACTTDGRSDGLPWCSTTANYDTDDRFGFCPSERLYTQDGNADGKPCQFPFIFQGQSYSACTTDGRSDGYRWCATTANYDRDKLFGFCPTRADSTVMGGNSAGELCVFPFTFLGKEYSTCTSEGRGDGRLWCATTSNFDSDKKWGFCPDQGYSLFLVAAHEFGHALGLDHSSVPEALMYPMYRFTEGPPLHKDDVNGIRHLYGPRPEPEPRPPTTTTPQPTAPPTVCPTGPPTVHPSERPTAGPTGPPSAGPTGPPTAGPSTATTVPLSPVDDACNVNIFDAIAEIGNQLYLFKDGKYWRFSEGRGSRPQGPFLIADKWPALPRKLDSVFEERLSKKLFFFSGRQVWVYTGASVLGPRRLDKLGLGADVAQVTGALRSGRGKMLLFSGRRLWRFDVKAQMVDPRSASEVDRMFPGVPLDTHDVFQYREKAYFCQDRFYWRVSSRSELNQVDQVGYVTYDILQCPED

[14] = target: 72 kDa type IV collagenase (Homo sapiens) (UniProt P08253); test: Inhibition of MMP2 (unknown origin) using (5-FAM/QXLTM) FRET peptide substrate assessed as residual activity at 10 uM incubated for 15 mins prior to substrate addition measured for 2 hrs; outline: as §2
[15] = target: Interstitial collagenase (Homo sapiens) (UniProt P03956); test: Inhibition of MMP1 (unknown origin) using (5-FAM/QXLTM) FRET peptide substrate assessed as residual activity at 10 uM incubated for 15 mins prior to substrate addition measured for 2 hrs; outline: as §2
Interstitial collagenase (Homo sapiens), sequence (P03956 whole entry): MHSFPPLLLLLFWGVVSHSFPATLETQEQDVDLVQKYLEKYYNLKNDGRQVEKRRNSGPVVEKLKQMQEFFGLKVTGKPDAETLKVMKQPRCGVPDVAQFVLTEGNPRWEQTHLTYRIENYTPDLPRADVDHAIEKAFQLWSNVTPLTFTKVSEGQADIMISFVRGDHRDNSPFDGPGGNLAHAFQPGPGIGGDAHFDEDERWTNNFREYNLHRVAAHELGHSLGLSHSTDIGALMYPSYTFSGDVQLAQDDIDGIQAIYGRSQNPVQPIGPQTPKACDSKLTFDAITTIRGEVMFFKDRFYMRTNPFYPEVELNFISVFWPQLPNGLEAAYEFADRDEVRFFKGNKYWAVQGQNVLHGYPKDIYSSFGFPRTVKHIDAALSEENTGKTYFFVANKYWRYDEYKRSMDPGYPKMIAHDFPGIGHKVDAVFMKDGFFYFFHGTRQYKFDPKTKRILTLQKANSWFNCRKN

[16] = target: Cathepsin Z (Homo sapiens) (UniProt Q9UBR2); test: Inhibition of Cathepsin X/Z (unknown origin) using MCA-RPPGFSAFK(Dnp) substrate assessed as residual activity at 10 uM incubated for 15 mins prior to substrate addition measured for 2 hrs; outline: as §2
[17] = target: Angiotensin-converting enzyme (Homo sapiens) (UniProt P12821); test: Inhibition of ACE1 (unknown origin) using MCA-RPPGFSAFK(Dnp) substrate assessed as residual activity at 10 uM incubated for 15 mins prior to substrate addition measured for 2 hrs; outline: as §2
Angiotensin-converting enzyme (Homo sapiens), sequence (P12821 whole entry): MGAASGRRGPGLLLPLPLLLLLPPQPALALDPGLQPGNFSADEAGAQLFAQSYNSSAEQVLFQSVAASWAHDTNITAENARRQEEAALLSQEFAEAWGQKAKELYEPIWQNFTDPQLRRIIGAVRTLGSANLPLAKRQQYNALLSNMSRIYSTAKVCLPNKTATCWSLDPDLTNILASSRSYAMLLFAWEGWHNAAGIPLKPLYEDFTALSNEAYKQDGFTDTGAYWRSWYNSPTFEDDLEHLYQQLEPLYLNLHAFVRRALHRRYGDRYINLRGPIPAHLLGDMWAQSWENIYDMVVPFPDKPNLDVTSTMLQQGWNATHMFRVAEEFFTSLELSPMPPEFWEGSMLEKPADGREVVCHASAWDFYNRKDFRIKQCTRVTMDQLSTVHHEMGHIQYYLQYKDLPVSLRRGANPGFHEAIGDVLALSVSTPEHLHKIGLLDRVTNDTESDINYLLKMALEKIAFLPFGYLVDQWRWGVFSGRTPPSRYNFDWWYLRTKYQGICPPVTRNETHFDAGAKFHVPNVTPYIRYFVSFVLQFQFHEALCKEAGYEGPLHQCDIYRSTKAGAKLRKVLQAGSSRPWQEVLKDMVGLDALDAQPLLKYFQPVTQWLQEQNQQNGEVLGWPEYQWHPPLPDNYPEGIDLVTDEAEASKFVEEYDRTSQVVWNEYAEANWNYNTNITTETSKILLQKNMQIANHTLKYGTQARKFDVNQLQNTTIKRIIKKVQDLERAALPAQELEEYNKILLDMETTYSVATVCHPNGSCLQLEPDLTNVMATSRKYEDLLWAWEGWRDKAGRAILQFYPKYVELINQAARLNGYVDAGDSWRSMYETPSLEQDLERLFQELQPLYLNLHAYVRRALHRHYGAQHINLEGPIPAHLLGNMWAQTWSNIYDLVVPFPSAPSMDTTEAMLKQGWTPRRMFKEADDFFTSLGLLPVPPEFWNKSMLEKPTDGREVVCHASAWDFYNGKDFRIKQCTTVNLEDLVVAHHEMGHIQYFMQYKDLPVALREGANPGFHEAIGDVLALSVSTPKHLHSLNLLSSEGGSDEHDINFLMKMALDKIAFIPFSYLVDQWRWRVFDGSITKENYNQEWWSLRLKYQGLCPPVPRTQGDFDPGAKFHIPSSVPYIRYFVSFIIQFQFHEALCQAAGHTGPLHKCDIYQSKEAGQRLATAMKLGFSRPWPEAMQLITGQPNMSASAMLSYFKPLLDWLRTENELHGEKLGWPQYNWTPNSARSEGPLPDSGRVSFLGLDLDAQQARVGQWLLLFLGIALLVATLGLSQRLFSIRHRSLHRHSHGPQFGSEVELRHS

[18] = target: Cathepsin L2 (Homo sapiens) (UniProt O60911); test: Inhibition of Cathepsin V (unknown origin) using Z-FR-AMC substrate assessed as residual activity at 10 uM incubated for 15 mins prior to substrate addition measured for 2 hrs; outline: as §2
[19] = target: Pro-cathepsin H (Homo sapiens) (UniProt P09668); test: Inhibition of Cathepsin H (unknown origin) using R-AMC substrate assessed as residual activity at 10 uM incubated for 15 mins prior to substrate addition measured for 2 hrs; outline: as §2
[20] = target: Tryptase gamma (Homo sapiens, UniProt Q9NRR2); test: Inhibition of Tryptase gamma1 (unknown origin) using Z-GPR-AMC substrate incubated for 15 mins prior to substrate addition measured for 2 hrs; outline: as §1
[21] = target: Trypsin (Homo sapiens, UniProt P07477+P07478+P35030); test: Inhibition of Trypsin (unknown origin) using H-D-CHA -Ala-Arg-AMC.2AcOH substrate incubated for 15 mins prior to substrate addition measured for 2 hrs; type: protein assay; outline: as §1
[22] = Inhibition of Proteinase K (unknown origin) using H-D-CHA -Ala-Arg-AMC.2AcOH substrate incubated for 15 mins prior to substrate addition measured for 2 hrs; parameters: species or system Homo sapiens; outline: as §1
[23] = target: Urokinase-type plasminogen activator (Homo sapiens) (UniProt P00749); test: Inhibition of Urokinase (unknown origin) using Bz-b-Ala-Gly-Arg-AMC.AcOH substrate assessed as residual activity at 10 uM incubated for 15 mins prior to substrate addition measured for 2 hrs; outline: as §1
[24] = target: T1, Neutrophil elastase (Homo sapiens) (UniProt P08246); conditions: 10 uM
T1 sequence (whole entry): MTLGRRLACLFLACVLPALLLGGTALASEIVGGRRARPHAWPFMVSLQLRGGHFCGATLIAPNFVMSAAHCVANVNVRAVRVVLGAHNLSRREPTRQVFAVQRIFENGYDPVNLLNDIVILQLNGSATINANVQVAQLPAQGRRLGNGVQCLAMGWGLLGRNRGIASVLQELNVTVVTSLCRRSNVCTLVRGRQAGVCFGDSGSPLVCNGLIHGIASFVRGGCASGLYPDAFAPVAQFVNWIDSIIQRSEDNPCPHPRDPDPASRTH

[25] = target: T1, Neutrophil elastase (Homo sapiens); conditions: 10 uM; remark: listed apart in the source

C/C=C1\NC(=O)[C@@H](NC(=O)[C@@H](NC(=O)[C@@H](COS(=O)(=O)[O-])OC)C(C)C)[C@@H](C)OC(=O)[C@H]([C@H](C)CC)NC(=O)[C@H](Cc2ccccc2)N(C)C(=O)[C@H](Cc2ccccc2)N2C(=O)[C@H](CC[C@H]2O)NC1=O.[Na+] [Symplostatin 5]
6.1: pIC50 [10]
< 5: pIC50 [22]
active: inhibition [24] | inhibition [25]
50%: Activity [2] | Activity [7]
> 5: pIC50 [8] | pIC50 [21]
< 10 µM: IC50 [9] | IC50 [20]
100%: Activity [1] | Activity [3] | Activity [4] | Activity [5] | Activity [6] | Activity [11] | Activity [12] | Activity [13] | Activity [14] | Activity [15] | Activity [16] | Activity [17] | Activity [18] | Activity [19] | Activity [23]
